Screening data as filed in PubChem.
Most compounds without a hit are left out; they make up all but 4.2% or so of the library.
SENP1 inh: blocks the human SENP1 SUMO protease catalytic domain; Q9P0U3; recombinant SENP1 catalytic domain, CyPet-SUMO1-YPet FRET cleavage; inhibition, % at 10 µM; 360,000 tested, 0.21% active; AID 624204;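 active = inhibition at least 30% at 10 µM, raw YFP signal under a set limit, fluorescence ratio 0.5 to 1.5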
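Compound: 10 µM single point, 0.5% DMSO; Test system: hSENP1 catalytic domain, recombinant; Timing: 50 min reaction at room temperature; Technique: FRET, CFP and YFP emission; Control set: no-enzyme wells low, DMSO-plus-enzyme wells high control.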
CTSL1 counter: cathepsin L1 inhibition, PFM18AAP counter-screen. recombinant F. hepatica cathepsin L1, Z-Leu-Arg-MCA fluorescence. inhibition, % at 5.96 µM. 300,000 tested, 0.49% active;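 active = inhibition above the mean of all tested compounds plus 3 SD, set per screening campaign, cut at about 17% in these data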
HDAC3 inh: human HDAC3 inhibition; O15379; recombinant HDAC3, fluorogenic peptide/trypsin coupled, fluorescence; inhibition, % at 8.3 µM; 320,000 tested, 0.15% active; AID 2718; in the data active = inhibition above about 26%, passing the limit was not always enough
Target sequence (O15379 whole entry, looked up): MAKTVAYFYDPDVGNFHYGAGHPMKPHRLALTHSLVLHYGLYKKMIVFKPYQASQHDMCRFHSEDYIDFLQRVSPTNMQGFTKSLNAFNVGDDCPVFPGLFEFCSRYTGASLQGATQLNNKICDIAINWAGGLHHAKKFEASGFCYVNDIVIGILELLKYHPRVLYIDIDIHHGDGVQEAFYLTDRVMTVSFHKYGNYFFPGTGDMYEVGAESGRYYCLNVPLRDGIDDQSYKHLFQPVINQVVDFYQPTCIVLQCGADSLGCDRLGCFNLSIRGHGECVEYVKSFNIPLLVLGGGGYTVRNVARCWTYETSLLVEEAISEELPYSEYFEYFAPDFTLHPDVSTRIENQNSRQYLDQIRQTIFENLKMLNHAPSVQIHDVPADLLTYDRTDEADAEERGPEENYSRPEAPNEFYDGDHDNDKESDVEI
AHR act: activates the human aryl hydrocarbon receptor | P35869 | AHR-responsive luciferase reporter cells, luminescence | activation, % at 5 µM | 320,000 tested, 2.5% active | AID 2796; in the data active = activation above about 47%
PfM18AAP inh: blocks P. falciparum M18 aspartyl aminopeptidase; recombinant PfM18AAP, H-Glu-NHMec fluorogenic cleavage; inhibition, % at 7.35 µM; 290,000 tested, 1.2% active;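 active = inhibition above the campaign mean inhibition over all tested compounds plus 3 SD, cut at about 28% in these data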
FXN GAA850 act: increases GAA850 frataxin promoter reporter activity. 360,000 tested, 0.56% active. HEK293 lucGAA850 FXN promoter luciferase reporter, 24 h; percent of 10 µM SAHA response. activation, % at 6 µM. AID 540364;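 active = activation above the average of all compounds screened plus 3 SD, cutoff fixed separately per campaign, cut at about 7.5% in these data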
AHR act confirm: human AHR activation, confirmation; shares compounds with AHR act; 2,300 tested, 87% active; human cells, AHR-responsive luciferase reporter, luminescence; activation, % at 9 µM; in the data active = activation above about 49%;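 also: HepG2 hepatoma cells carrying a DRE-driven firefly luciferase reporter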
PXR act counter: PXR activation, counter-screen for AHR activators; shares compounds with AHR act; activation, % at 11.6 µM; 2,300 tested, 88% active; AID 434939; cell-based PXR reporter, luciferase luminescence; in the data active = activation above about 11%;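 also: human hepatoma DPX-2 cells expressing full-length human PXR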
GAA30 FXN cntr: activates GAA30 frataxin promoter, counter-screen for GAA850 activators; shares compounds with FXN GAA850 act; HEK293 lucGAA30 FXN promoter luciferase, 24 h; DMSO = 0%, 5 µM ipriflavone = 100%; activation, % at 6 µM; 1,900 tested, 66% active;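 active = mean activation above the mean of solvent-only control wells plus 3 SD, cut at about 22% in these data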;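 also: counterscreen of GAA850 promoter hits where activity marks nonselective or luminescence artifacts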
FXN GAA850 conf: GAA850 FXN promoter activation confirmation; HEK293 lucGAA850 FXN promoter luciferase reporter, 24 h; 100% = activation by SAHA; activation, % at 6 µM; 1,900 tested, 86% active; shares compounds with FXN GAA850 act;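 active = mean activation above a set limit taken from the primary screen, cut at about 8% in these data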
Of the large screens only hits and unclear results are named; the others gave an inactive call (follow-up assays come after a bar, where shown); ! = repeats disagree.

Nc1cccc2c1C(=O)N(CCOc1ccc(F)cc1)C2=O	AHR act 98, FXN GAA850 act 8.1 | AHR act confirm 87 | PXR act counter 29 | GAA30 FXN cntr 106 | FXN GAA850 conf 26
CCN(CC)c1ccc(/C=N/n2c(-c3ccccc3Br)n[nH]c2=S)cc1	none
CCCc1c(-c2ccc(F)cc2F)ncn1Cc1cccc(-c2ccccc2)c1	none (no result: CTSL1 counter, HDAC3 inh, AHR act, PfM18AAP inh, FXN GAA850 act)
CNC(=S)Nc1cccc(-c2cnc3ccccc3n2)c1	AHR act 118 | AHR act confirm 100 | PXR act counter 19
O=C(NCCCN1CCOCC1)/C(=C/c1ccco1)NC(=O)c1ccccc1	none
NCCCn1c(C(=O)c2ccc(Cl)cc2)c2ccc([N+](=O)[O-])cc2[n+]1[O-]	none (no result: PfM18AAP inh)
CCOC(=O)c1c(C)[nH]c(C(=O)N2CCC(C(=O)OCC)CC2)c1C	none
COC(=O)[C@]12CCCCC=C1N(Cc1ccccc1)C(=O)[C@H](CC(=O)NCc1cccs1)C2	none (no result: CTSL1 counter, HDAC3 inh, AHR act, PfM18AAP inh, FXN GAA850 act)
Cc1cnc(NC(=O)c2ccc(-c3nc4ccccc4s3)o2)s1	AHR act 88.8 | AHR act confirm 113.6 | PXR act counter 14.2
C[C@H](CO)N1C[C@H](C)[C@@H](CN(C)S(=O)(=O)c2cn(C)cn2)Oc2c(NS(=O)(=O)c3ccc(F)cc3)cccc2C1=O	none (no result: CTSL1 counter, PfM18AAP inh)
O=C(NCc1ccccc1)C1C(c2ccccc2)=Nc2ccccc2N1C(=O)c1cccnc1 (centres undefined)	none (no result: CTSL1 counter, HDAC3 inh, AHR act, PfM18AAP inh, FXN GAA850 act)
Cn1c(=O)c2nc(-c3ccccc3)oc2c2ccccc21	AHR act 104, FXN GAA850 act 12 | AHR act confirm 120 | PXR act counter 22 | GAA30 FXN cntr 44 | FXN GAA850 conf 24
c1ccc2c(-c3nc(-c4ccncc4)no3)cccc2c1	AHR act 99, FXN GAA850 act 10 | AHR act confirm 114 | PXR act counter 15 | GAA30 FXN cntr 101 | FXN GAA850 conf 32
O=[N+]([O-])c1cccc(-c2cc3ccccc3[nH]2)c1	AHR act 83.8 | AHR act confirm 133.5 | PXR act counter 14.5
CCOc1ccc(NC(=O)CNC(=O)COc2ccccc2)cc1	AHR act 121 | AHR act confirm inactive | PXR act counter 11
CC1CCN(C(=O)CN2C(=O)NC(C)(c3ccc4ccccc4c3)C2=O)CC1 (centres undefined)	none (no result: CTSL1 counter, PfM18AAP inh)
O=C(/C=C\Nc1cccc(F)c1)c1cccs1	none
C=C1C(=O)O[C@@H]2C[C@@H](C)[C@@H]3C=CC(=O)[C@@]3(C)[C@@H](OC(C)=O)[C@H]12	HDAC3 inh inconclusive, AHR act 81 (no result: SENP1 inh, PfM18AAP inh, FXN GAA850 act) | AHR act confirm inactive | PXR act counter 283
COC(=O)c1c(NC(=O)c2cccnc2)sc(C(=O)N(C)C)c1C	none
c1ccc2[nH]c(-c3ccnc4ccccc34)nc2c1	AHR act 90, FXN GAA850 act 9.4! | AHR act confirm 156 | PXR act counter 26 | GAA30 FXN cntr 65 | FXN GAA850 conf 19
NNc1nc2c(-c3ccc(Cl)cc3)nnn2c2ccccc12	AHR act 97, FXN GAA850 act 8.2 | AHR act confirm 117 | PXR act counter 16 | GAA30 FXN cntr 129 | FXN GAA850 conf 37
COc1cccc2sc3cc(NCc4ccc(C)o4)ccc3c(=O)c12	AHR act 96, FXN GAA850 act 7.7 (no result: CTSL1 counter, PfM18AAP inh) | AHR act confirm 95 | PXR act counter 55 | GAA30 FXN cntr 88 | FXN GAA850 conf 34
O=c1c2ccccc2nc(SCc2nc3ccccc3s2)n1CCCO	AHR act 89, FXN GAA850 act 14 | AHR act confirm 107 | PXR act counter 52 | GAA30 FXN cntr 102 | FXN GAA850 conf 43
NNC(=O)c1ccc2nc(-c3ccc(Br)cc3)cn2c1	AHR act 99.8 | AHR act confirm 49.9 | PXR act counter 21.3
C/C(=C\C(=O)c1ccc(Br)cc1)NCc1ccccc1	AHR act 95 | AHR act confirm inactive | PXR act counter 27
